Measurements: ChEMBL document CHEMBL4765302, “Design, synthesis and biological evaluation of novel histone deacetylase1/2 (HDAC1/2) and cyclin-dependent Kinase2 (CDK2) dual inhibitors against malignant cancer” (Eur J Med Chem, 2020)
Active and inactive are the calls of the source. The rule behind the calls is not given here.

Tests used:
Histone deacetylase 1 [1] = biological target: T1, Histone deacetylase 1 (Homo sapiens, UniProt Q13547); experiment: Inhibition of recombinant human HDAC1 at 10 uM using SIRT1 as substrate incubated for 10 mins followed by substrate addition and measured after 30 mins by fluorescence based assay relative to control; details: time 40.0 min
T1 sequence (Q13547 whole entry): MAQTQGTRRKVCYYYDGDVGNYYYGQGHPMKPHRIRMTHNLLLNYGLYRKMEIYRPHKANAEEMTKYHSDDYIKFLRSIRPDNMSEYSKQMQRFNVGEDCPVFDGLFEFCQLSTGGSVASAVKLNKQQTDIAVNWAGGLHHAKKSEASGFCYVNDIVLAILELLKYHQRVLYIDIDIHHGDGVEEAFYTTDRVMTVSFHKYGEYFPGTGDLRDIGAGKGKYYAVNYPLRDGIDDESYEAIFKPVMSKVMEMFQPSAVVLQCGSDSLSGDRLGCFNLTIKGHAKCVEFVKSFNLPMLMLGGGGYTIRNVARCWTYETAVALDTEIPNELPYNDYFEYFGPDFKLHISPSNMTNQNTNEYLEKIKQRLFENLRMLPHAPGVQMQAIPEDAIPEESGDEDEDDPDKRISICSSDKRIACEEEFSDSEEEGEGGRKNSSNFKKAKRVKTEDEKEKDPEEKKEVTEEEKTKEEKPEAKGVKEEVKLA
In short: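 Enzyme inhibition of HDAC1 measured at a single concentration of 10 µM, tested alongside the cell-growth screen.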

HepG2 = experiment: Antiproliferative activity against human HepG2 cells assessed as reduction in cell growth incubated for 72 hrs by CCK-8 assay; assay type: functional, cell-based; details: HepG2, 72 h
In short: (§1)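 IC50 by CCK-8 assay across five solid-tumour lines (HCT116, HepG2, H460, HeLa, A375). Run only for compounds chosen after the single-concentration screen, with CS055 and roscovitine as references.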

HeLa [2] = experiment: Antiproliferative activity against human HeLa cells assessed as reduction in cell growth incubated for 72 hrs by CCK-8 assay; assay type: functional, cell-based; in short: as §1
Histone deacetylase 1 [3] = biological target: T1, Histone deacetylase 1; experiment: Inhibition of recombinant human HDAC1 using SIRT1 as substrate incubated for 10 mins followed by substrate addition and measured after 30 mins by fluorescence based assay
In short: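 IC50 values reported as means of at least two separate determinations, expressed as mean ±SD.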

CDK2/Cyclin A2 = CDK2/Cyclin A2 (Homo sapiens, UniProt P24941); experiment: Inhibition of recombinant human N-terminal GST-tagged CDK2/CyclinA2 expressed in baculovirus infected Sf21 cells using histone H1 as substrate incubated for 10 mins by luminescence based assay
NCI-H460 [4] = experiment: Cytotoxicity against human NCI-H460 cells assessed as effect on cell morphology at 0.5 to 8 micromol incubated for 48 hrs by microscopic analysis; assay type: functional, cell-based; details: dose 0.5-8 µmol
In short: (§2)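 Five cancer cell lines treated with compound or DMSO (0.1 %) for 48 h. Morphology inspected by light microscopy at 10× objective.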

A-375 [5] = experiment: Cytotoxicity against human A-375 cells assessed as effect on cell morphology at 0.5 to 8 micromol incubated for 48 hrs by microscopic analysis; assay type: functional, cell-based; details: dose 0.5-8 µmol; in short: as §2
HCT-116 [6] = experiment: Cytotoxicity against human HCT-116 cells assessed as effect on cell morphology at 0.5 to 8 micromol incubated for 48 hrs by microscopic analysis; assay type: functional, cell-based; details: dose 0.5-8 µmol; in short: as §2
A-375 [7] = experiment: Antimigratory activity against human A-375 cells assessed as inhibition of migration at 0.5 uM incubated for 48 hrs by microscopic based wound healing test; assay type: functional, cell-based
In short: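 Scratch (wound-healing) migration assay in A375 and H460 cells seeded in 12-well plates. Cells exposed to compound, CS055, roscovitine or DMSO blank for 48 h. At least two independent experiments.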

NCI-H460 [8] = experiment: Induction of cell cycle arrest in human NCI-H460 cells assessed as reduction in G0/G1 phase at 0.5 to 2 uM incubated for 24 hrs by PI staining based flow cytometry; assay type: functional; details: dose 0.5-2 µM
In short: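 Treatment at 2, 1 and 0.5 μM for 24 h, alongside CS055 and roscovitine, against a DMSO (0.1 %) blank. Cells then stained with propidium iodide and analyzed by flow cytometry.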

A-375 [9] = experiment: Induction of apoptosis in human A-375 cells assessed as viable cells at 1 uM incubated for 48 hrs by annexin V-FITC and PI staining based flow cytometry (reference value: 96.3 %); assay type: functional; details: read-out: Activity
A-375 [10] = experiment: Induction of apoptosis in human A-375 cells assessed as early apoptotic cells at 1 uM incubated for 48 hrs by annexin V-FITC and PI staining based flow cytometry (reference value: 1.34 %); assay type: functional
A-375 [11] = experiment: Induction of apoptosis in human A-375 cells assessed as necrotic cells at 1 uM incubated for 48 hrs by annexin V-FITC and PI staining based flow cytometry (reference value: 0.139 %); assay type: functional
A-375 [12] = experiment: Induction of apoptosis in human A-375 cells assessed as early apoptotic cells at 0.5 uM incubated for 48 hrs by annexin V-FITC and PI staining based flow cytometry (reference value: 1.34 %); assay type: functional
A-375 [13] = experiment: Induction of apoptosis in human A-375 cells assessed as necrotic cells at 0.5 uM incubated for 48 hrs by annexin V-FITC and PI staining based flow cytometry (reference value: 0.139 %); assay type: functional
HCT-116 [14] = experiment: Induction of apoptosis in human HCT-116 cells assessed as late apoptotic cells at 2 uM incubated for 48 hrs by annexin V-FITC and PI staining based flow cytometry (reference value: 1.88 %); assay type: functional
HCT-116 [15] = experiment: Induction of apoptosis in human HCT-116 cells assessed as early apoptotic cells at 1 uM incubated for 48 hrs by annexin V-FITC and PI staining based flow cytometry (reference value: 4.14 %); assay type: functional
HCT-116 [16] = experiment: Induction of apoptosis in human HCT-116 cells assessed as viable cells at 0.5 uM incubated for 48 hrs by annexin V-FITC and PI staining based flow cytometry (reference value: 93.9 %); assay type: functional; details: read-out: Activity
NCI-H460 [17] = experiment: Induction of apoptosis in human NCI-H460 cells assessed as early apoptotic cells at 1 uM incubated for 48 hrs by annexin V-FITC and PI staining based flow cytometry (reference value: 2.88 %); assay type: functional
NCI-H460 [18] = experiment: Induction of apoptosis in human NCI-H460 cells assessed as late apoptotic cells at 1 uM incubated for 48 hrs by annexin V-FITC and PI staining based flow cytometry (reference value: 6.11 %); assay type: functional
NCI-H460 [19] = experiment: Induction of apoptosis in human NCI-H460 cells assessed as necrotic cells at 0.5 uM incubated for 48 hrs by annexin V-FITC and PI staining based flow cytometry (reference value: 0.632 %); assay type: functional
HeLa [20] = experiment: Induction of apoptosis in human HeLa cells assessed as early apoptotic cells at 2 uM incubated for 48 hrs by annexin V-FITC and PI staining based flow cytometry (reference value: 0.528 %); assay type: functional
HeLa [21] = experiment: Induction of apoptosis in human HeLa cells assessed as late apoptotic cells at 2 uM incubated for 48 hrs by annexin V-FITC and PI staining based flow cytometry (reference value: 0.870 %); assay type: functional
HeLa [22] = experiment: Induction of apoptosis in human HeLa cells assessed as late apoptotic cells at 1 uM incubated for 48 hrs by annexin V-FITC and PI staining based flow cytometry (reference value: 0.870 %); assay type: functional
HeLa [23] = experiment: Induction of apoptosis in human HeLa cells assessed as late apoptotic cells at 0.5 uM incubated for 48 hrs by annexin V-FITC and PI staining based flow cytometry (reference value: 0.870 %); assay type: functional
HeLa [24] = experiment: Induction of apoptosis in human HeLa cells assessed as necrotic cells incubated for 48 hrs by annexin V-FITC and PI staining based flow cytometry; assay type: functional, cell-based; details: dose 0.5-2 µM
NCI-H460 [25] = experiment: Induction of apoptosis in human NCI-H460 cells assessed as necrotic cells incubated for 48 hrs by annexin V-FITC and PI staining based flow cytometry; assay type: functional, cell-based; details: dose 0.5-2 µM
HCT-116 [26] = experiment: Induction of apoptosis in human HCT-116 cells assessed as necrotic cells incubated for 48 hrs by annexin V-FITC and PI staining based flow cytometry; assay type: functional, cell-based; details: dose 0.5-2 µM
[27] = MRT (0 to t) in ICR mouse at 4 mg/kg, iv measured upto 24 hrs by LC-MS/MS analysis; assay type: ADME, organism-based; details: in vivo
A-375 [28] = experiment: Induction of apoptosis in human A375 cells assessed as apoptosis rate at 2 uM incubated for 48 hrs by annexin V-FITC and PI staining based flow cytometry relative to control; assay type: functional
[29] = Intraperitoneal bioavailability in ICR mouse at 20 mg/kg measured upto 24 hrs by LC-MS/MS analysis; details: in vivo, ip

Cc1ccc(Nc2nc(Cl)nc3c2ncn3Cc2ccc(C(=O)Nc3ccccc3N)cc2)cc1
inhibition (Histone deacetylase 1 [1]): 88.7% | IC50 (HepG2): 860 nM | IC50 (HeLa [2]): 1050 nM | IC50 (Histone deacetylase 1 [3]): 70.7 nM | IC50 (CDK2/Cyclin A2): 800 nM | Activity (NCI-H460 [4]): Active | Activity (A-375 [5]): Active | Activity (HCT-116 [6]): Active | inhibition (A-375 [7]): Active | Activity (NCI-H460 [8]): Active | viability at 1 µM (A-375 [9]): 8.06% | Activity (A-375 [10]): 8% | Activity (A-375 [11]): 0.566% | Activity (A-375 [12]): 10.6% | Activity (A-375 [13]): 0.852% | Activity (HCT-116 [14]): 13.4% | Activity (HCT-116 [15]): 72.1% | viability at 0.5 µM (HCT-116 [16]): 21.3% | Activity (NCI-H460 [17]): 18.6% | Activity (NCI-H460 [18]): 17.5% | Activity (NCI-H460 [19]): 0.254% | Activity (HeLa [20]): 8.26% | Activity (HeLa [21]): 14.1% | Activity (HeLa [22]): 8.63% | Activity (HeLa [23]): 5.47% | Activity (HeLa [24]): Dose-dependent effect | Activity (NCI-H460 [25]): Dose-dependent effect | Activity (HCT-116 [26]): Dose-dependent effect | MRT last at 24 h [27]: 33.8 min | Activity (A-375 [28]): 91.99% | bioavailability [29]: 50.8%
